# Screening data from PubChem.
# Compounds with a hit are over-represented: about 2.7% of the library has one in this group of screens.
# PfM18AAP inh-1 – PfM18AAP inhibitors, malaria aminopeptidase, primary screen, biochemical, QFRET, recombinant enzyme; M18 aspartyl aminopeptidase (Plasmodium falciparum 3D7); H-Glu-NHMec fluorogenic cleavage; inhibition, % at 7.35 µM; 1.2% of 290,000 active; AID 1822, 2009;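 active = inhibition above the campaign mean inhibition over all tested compounds plus 3 SD, cut at about 28% in these data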;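 also: 0% = plate median of test compound wells and 100% = 2 mM ZnCl2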
# RBBP9 inh – human RBBP9 inhibitors, primary screen, biochemical, fluorescence polarization, FP-Rh probe, HTS. inhibition, % at 7.94 µM. AID 1515, 2009. 0.2% of 220,000 active. recombinant RBBP9. Serine hydrolase RBBP9 (Homo sapiens), O75884;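 active = inhibition above the campaign mean of all tested compounds plus 3 SD, cut at about 14% in these data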;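 also: plate controls were DMSO wells with RBBP9 for no effect and wells lacking RBBP9 protein for full effect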
#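 Test system: recombinant human RBBP9; Timing: 30 min then 45 min, 25 °C; Detection: fluorescence polarization; Control set: RBBP9 with DMSO as uninhibited control, no-protein wells as full inhibition; Compound dosing: one concentration, 7.94 µM nominal, 0.794% DMSO; Probe or stimulus: FP-Rh activity-based probe, 375 nM before mixing.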
# zVAD death inh – inhibitors of zVAD-triggered necroptosis, primary screen, L929 cells | L929 zVAD necroptosis rescue, ATP luminescence, 24 h; with zVAD 60 µM | viability rescue, % at 10 µM | AID 1377, 2008 | 0.38% of 220,000 active;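 active = activation, scaled between plate controls, above about 75%, limit read from the data; inactive = activation under that limit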;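 also: 0% = zVAD with DMSO and 100% = DMSO alone without zVAD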
# TNF necrop inh – inhibitors of TNF-alpha triggered necroptosis, primary screen, cell-based, Jurkat FADD-/-, single concentration | activation (protection from cell death), % at 10 µM | 0.068% of 220,000 active | AID 463075, 2010 | Jurkat FADD-/- TNF necroptosis rescue, ATP luminescence, 24 h; 0 = TNF only, 100 = no-TNF cells;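 active = activation, meaning protection from cell death, of at least 50% relative to plate controls; inactive = activation below 50%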;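 also: necroptosis triggered by 40 ng/mL TNF-alpha added together with compound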
# Wee1 stabilizer – Wee1 degradation inhibitors, primary screen, cell-based, HeLa, Wee1K328M-luciferase, luminescence | reporter increase, % at 5 µM | 1.2% of 220,000 active | HeLa Luc-Wee1K328M stability; 100% = proteasome inhibitor MG132 effect;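 active = activation above the mean of all tested compounds plus 3 SD, set per screening run, cut at about 8.8% in these data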;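 also: cells exposed to compound for 20 h before luminescence read; 0% = DMSO alone and 100% = MG132 at 30 µM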
# p97 inhibitor – inhibitors of human p97 ATPase, primary screen, biochemical; inhibition, % at 8 µM; Transitional endoplasmic reticulum ATPase (Homo sapiens), P55072; recombinant p97 ATPase, Kinase-Glo ATP luminescence, 3 h; 0.42% of 220,000 active; AID 1481, 2009; in the data active = inhibition above about 15%;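 also: 0% = DMSO vehicle and 100% = wells lacking enzyme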
# Target sequence (P55072 whole entry, looked up): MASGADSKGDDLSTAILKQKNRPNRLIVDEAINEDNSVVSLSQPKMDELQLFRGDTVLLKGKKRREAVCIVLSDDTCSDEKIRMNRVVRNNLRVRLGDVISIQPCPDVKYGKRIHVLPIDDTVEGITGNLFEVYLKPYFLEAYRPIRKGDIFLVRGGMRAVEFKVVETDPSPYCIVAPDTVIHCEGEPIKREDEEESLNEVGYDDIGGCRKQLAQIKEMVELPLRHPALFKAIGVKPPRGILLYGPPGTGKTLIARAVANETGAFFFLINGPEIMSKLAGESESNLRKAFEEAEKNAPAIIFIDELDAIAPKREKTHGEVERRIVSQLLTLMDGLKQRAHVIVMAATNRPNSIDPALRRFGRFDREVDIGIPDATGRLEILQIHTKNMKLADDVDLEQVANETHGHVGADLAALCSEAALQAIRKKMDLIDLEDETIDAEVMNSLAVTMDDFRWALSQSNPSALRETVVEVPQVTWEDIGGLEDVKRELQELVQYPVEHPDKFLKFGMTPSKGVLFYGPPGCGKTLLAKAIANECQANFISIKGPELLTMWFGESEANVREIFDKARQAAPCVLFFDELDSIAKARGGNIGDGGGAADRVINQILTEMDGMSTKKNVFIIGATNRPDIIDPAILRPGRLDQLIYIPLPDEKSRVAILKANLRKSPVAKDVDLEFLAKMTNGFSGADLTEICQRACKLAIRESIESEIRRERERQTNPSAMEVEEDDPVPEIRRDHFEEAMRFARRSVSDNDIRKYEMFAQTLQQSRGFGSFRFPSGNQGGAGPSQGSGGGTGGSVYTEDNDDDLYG
# PfM18AAP inh-2 – PfM18AAP inhibitors, malaria aminopeptidase, confirmation, biochemical, QFRET, recombinant enzyme, triplicate; H-Glu-NHMec fluorogenic cleavage; shares compounds with PfM18AAP inh-1; 28% of 2,400 active; AID 2170, 2009; inhibition, % at 7.35 µM;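 active = mean inhibition over replicate wells above the hit cutoff set for the earlier primary screen, cut at about 29% in these data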;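 also: 0% = median of test compound wells and 100% = 2 mM ZnCl2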
# CTSL1 counter – cathepsin L1 inhibitors, retest, confirmation, counter-screen for PFM18AAP inhibitor project, biochemical, QFRET, triplicate. shares compounds with PfM18AAP inh-1. purified cathepsin L1, Z-Leu-Arg-MCA fluorescence. inhibition, % at 5.96 µM. 2,400 tested, under 10 active. AID 2178, 2009;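 active = average inhibition across replicates above the hit cutoff set in the earlier primary screen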;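 also: 0% = median of test compound wells and 100% = Z-Phe-Ala-diazomethylketone 1 µM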
# * marks the source's active call; other numbers are inactive results; nt = no result shown.
SMILES,PfM18AAP inh-1,RBBP9 inh,zVAD death inh,TNF necrop inh,Wee1 stabilizer,p97 inhibitor,PfM18AAP inh-2,CTSL1 counter
CC(C(=O)Nc1ncn[nH]1)N1C(=O)c2ccccc2C1=O (centres undefined),51*,1,0,-1,3,5,51*,-5
O=C(NNC(=S)Nc1ccccc1)NNC(=S)Nc1ccccc1,39*,-2,3,0,1,1,60*,-5
O=C(COc1ccc([N+](=O)[O-])cc1)Nc1ccc2c(c1)nc1n2CCOC1,-10,nt,nt,nt,nt,nt,nt,nt
Cc1ccc(C(=O)O)cc1NC(=O)CSc1ncnc2sc3c(c12)CCC3,2,-10,0,1,4,2,nt,nt
CNC(=S)NNc1nc(N2CCOCC2)nc(N2CCOCC2)n1,41*,-13,0,2,1,-8,25,-3
COc1ccc(O)c(C(=O)C2c3ccccc3C(=O)N2c2ccc(C)cc2)c1 (centres undefined),40*,-7,0,-4,8,2,26,4
O=C(O)c1ccc(O)c(N2C(=O)Nc3ccccc3N2O)c1,50*,-1,1,1,4,3,12,0
Cc1cccn2c(=O)c3cc(C(=O)NC4CCCC4)sc3nc12,4,nt,nt,nt,nt,nt,nt,nt
CCCCNc1ccc(C(=O)O)cc1,-5,-14,0,0,3,6,nt,nt
CC1CCC/C(=N/Nc2nc3ccccc3s2)C1 (centres undefined),39*,9,0,2,2,3,-18,-4
CCOC(=O)[C@H]1[C@H]2COc3cc(OC)ccc3[C@@H]2N2C(=O)N(c3ccc(Cl)cc3)C(=O)[C@@]12C,-2,nt,nt,nt,nt,nt,nt,nt
CCOC(=O)c1oc2c(O)c(O)ccc2c(=O)c1-c1nncn1-c1ccccc1,46*,-7,0,0,1,4,26,5
Cn1c(CSc2ncn[nH]2)nc2ccccc21,53*,-6,1,0,-1,-2,10,-5
Cc1ccccc1-n1c(C)cc(/C=N/Nc2ccc([N+](=O)[O-])cn2)c1C,45*,0,0,0,-1,2,-31,5
O=C(NCc1nc(-c2ccccc2)no1)c1cccs1,-2,-6,1,0,3,2,nt,nt
COc1cc(CC(=O)NCCCc2ccccc2)cc(OC)c1OC,1,nt,nt,nt,nt,nt,nt,nt
CCCC(=O)N(c1ccc2oc(=O)sc2c1)S(=O)(=O)c1cccs1,37*,-14,2,0,-3,3,-14,-1
COC(=O)C(Cc1ccccc1)NC(=O)c1cc(=O)[nH]c2ccccc12 (centres undefined),-8,-9,2,0,-3,7,nt,nt
O=C(CO/N=C\c1ccccc1)Nc1ccccc1C(=O)N1CCOCC1,2,-4,0,0,-1,0,nt,nt
CCOc1ccc(N(CC(=O)N2CCCCCC2)S(=O)(=O)c2ccc(F)cc2)cc1,1,nt,nt,nt,nt,nt,nt,nt
CC(=O)c1cc(CN2CCN(C(C)C)C(CCO)C2)cs1 (centres undefined),-2,1,0,0,-2,3,nt,nt
O=C(/C=C/c1cccnc1)c1ccc([N+](=O)[O-])cc1,32*,nt,nt,nt,nt,nt,13,-4
Cc1ccccc1CN1CCN(c2nc3ccccc3s2)CC1,-10,nt,nt,nt,nt,nt,nt,nt
CNC(=O)N(O)C1N(C)C(=O)N(CC(=O)OC)C1(C)C (centres undefined),37*,-5,0,-2,0,-3,-23,1
CCC(C)NC(=O)C1CCN(S(=O)(=O)c2ccc3[nH]c(=O)ccc3c2)CC1 (centres undefined),36*,nt,nt,nt,nt,nt,-56,-1
